High-throughput results from PubChem.
CSN deneddyl inh: inhibitors of CSN-mediated cullin deneddylation, primary screen, biochemical, fluorescence polarization, uHTS | COP9 signalosome complex subunit 5 (Homo sapiens), Q92905 | AID 651999, 2013 | actives 0.38% (n = 360,000) | inhibition, % at 12.5 µM | Purified CSN, SCF-Nedd8-OG deneddylation;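 active = pattern-corrected inhibition above about 35%, with an unprinted fluorescence ratio check between 0.5 and 1.5, limit read from the data, passing the limit was not always enough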;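 note: 0% = enzyme with substrate and 100% = substrate without enzyme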
Target sequence (Q92905 whole entry, looked up, one chain of several): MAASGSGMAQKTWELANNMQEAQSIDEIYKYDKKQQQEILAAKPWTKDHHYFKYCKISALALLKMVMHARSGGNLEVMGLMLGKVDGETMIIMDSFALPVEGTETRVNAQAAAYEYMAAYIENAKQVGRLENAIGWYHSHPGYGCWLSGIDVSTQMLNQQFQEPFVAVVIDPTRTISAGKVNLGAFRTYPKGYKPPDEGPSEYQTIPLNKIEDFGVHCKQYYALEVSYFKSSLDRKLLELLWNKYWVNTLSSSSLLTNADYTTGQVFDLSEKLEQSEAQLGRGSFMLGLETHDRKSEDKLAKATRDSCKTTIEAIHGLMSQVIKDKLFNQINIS
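Test system: Human Csn5 produced in HEK293T cells | Compound: 12.5 µM single point | Times: 90 min, room temperature | Signal: Fluorescence polarization readout | Read-out basis: % inhibition of substrate cleavage by Csn5 | Controls: no-enzyme wells high, enzyme-with-substrate wells low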
LANA-H2B inh: blockers of LANA interaction with H2A/H2B – biochemical, FP readout, HTS, primary screen; Protein LANA1 (Human herpesvirus 8 type P (isolate GK18)), Q9QR71; cell-free LANA-H2A/H2B peptide, fluorescence polarization; inhibition, % (concentration not given with the values); actives 0.6% (n = 320,000); AID 2629, 2010; in the data active = inhibition mostly above about 10%, no sharp cut-off; inactive = mostly below about 6.7%
EBNA-1 inh: EBNA-1 DNA-binding inhibitors, primary screen, biochemical, fluorescence polarization; inhibition, % at 14.8 µM; actives 0.34% (n = 300,000); AID 1950, 2009; in the data active = inhibition above about 28%
HNF4A DNA FP: change in binding of human HNF4A to DNA, primary screen, biochemical, fluorescence polarization, FITC-DNA; Hepatocyte nuclear factor 4-alpha (Homo sapiens), P41235; 1 h; activity change, % at 10 µM; actives 0.3% (n = 360,000); in the data active = activity change above about 30%, passing the limit was not always enough
ZTA counter: blocks Epstein-Barr virus ZTA, an EBNA-1 counter-screen. P03206. ZTA-DNA binding, fluorescence polarization. inhibition, % at 11 µM. actives 0.15% (n = 320,000). AID 2234; in the data active = inhibition above about 33%
Target sequence (P03206 whole entry, looked up): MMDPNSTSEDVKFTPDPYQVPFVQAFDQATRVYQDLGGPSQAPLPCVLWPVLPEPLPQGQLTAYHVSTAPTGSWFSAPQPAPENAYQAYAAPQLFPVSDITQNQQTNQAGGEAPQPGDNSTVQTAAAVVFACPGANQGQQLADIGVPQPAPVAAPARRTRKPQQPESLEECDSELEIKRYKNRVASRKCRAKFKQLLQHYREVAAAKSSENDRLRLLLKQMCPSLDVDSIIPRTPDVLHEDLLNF
Bfl-1 A1 inh: caspase 3/7 activation in MEF A1-2A-BIM cells, primary screen, A1 inhibitor project, cell-based, luminescence, HTS; Caspase-Glo 3/7 luminescence, 3 h; percent of clofoctol response, vehicle zero; caspase activation, % (test concentration not listed); actives 0.066% (n = 330,000); AID 2462, 2010;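 active = over half of replicate activation scores above 10%, or exactly half above 10 with the replicate mean above 10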
* marks the source's active call; other numbers are inactive results; ? = inconclusive; nt = no result given; + = active, no number. Hits are enriched below; roughly 1.5% of the tested compounds scored in any of these assays.

SMILES | CSN deneddyl inh | LANA-H2B inh | EBNA-1 inh | HNF4A DNA FP | ZTA counter | Bfl-1 A1 inh
Cc1ccoc1C(=O)NCCNc1ccc(Cl)cc1[N+](=O)[O-] | -8 | -1 | 6 | -2 | -4 | 0
CCN1C(=O)CS/C1=N\S(=O)(=O)c1ccccc1 | 2 | -3 | -18 | -4 | -14 | 0
O=C(CN(CCc1ccccc1)Cc1ccccc1)Oc1ccccc1P(=O)(O)O | -3 | -3 | 10 | -1 | 7 | 0
CCOCCCNC(=O)C(NC(=O)c1ccccn1)c1ccc(C)cc1 (stereo not drawn) | -3 | 12* | -5 | 2 | 3 | -1
CC(C)CN1CCN(Cc2ccc(CN3CCCCC3)s2)CC1CCO (stereo not drawn) | 1 | 41* | 3 | -1 | -6 | 1
COC(=O)c1ccccc1NC(=O)NCc1ccncc1 | 5 | 35* | -2 | 1 | -13 | 1
COc1ccc(C(=O)N2C(=S)NC(=O)/C2=C\c2ccc(C)cc2)cc1 | 43* | -3 | 10 | 19 | 14 | 1
Cc1ccc(NN2C(=O)C=C(c3ccc(Cl)cc3)C2=O)cc1 | -4 | 4 | -10 | 1 | 1 | 11*
Cc1ccc(CN2C(=O)C(=O)c3cc(C)ccc32)cc1 | 5 | -6 | nt | -6 | nt | ?
CC[n+]1c(C)sc2cc(C)ccc21 | 2 | 9.2* | -7 | -2 | -10 | 0
Cc1cc(C)c(NC(=O)CS)c(Cl)c1 | -2 | 18* | -6 | 4 | -21 | -1
OC[C@H]1O[C@H](OC[C@H]2OC(O)[C@H](O)[C@@H](O)[C@@H]2O)[C@H](O)[C@@H](O)[C@@H]1O (stereo partly drawn) | -4 | 0 | 2 | 2 | -8 | 1
C[C@]12CC[C@@H]3c4ccc(O)cc4CC[C@H]3[C@@H]1CC[C@@H]2O | -1 | -1 | -1 | 1 | 15 | 0
CN1CCCCC1(C)C(=O)NCc1ccc(C(C)(C)C)cc1 (stereo not drawn) | 4 | nt | nt | 3 | nt | nt
CCC(=O)Nc1c(C#N)c2nc3ccccc3nc2n1-c1ccc(C)cc1 | 0 | nt | nt | 10 | nt | nt
Cc1n[nH]c(C)c1N1C(=O)c2cccc3c(N4CCCCCC4)ccc(c23)C1=O | -70 | 65* | 9 | -86 | -8 | 0
COc1cc(NC(=O)COC(=O)Cc2ccsc2)cc(OC)c1 | 1 | -1 | nt | 0 | -24 | 1
O=[N+]([O-])c1ccc2c(c1)-c1ccccc1C2=NO | 2 | nt | nt | 7 | nt | nt
CN(CC(=O)Nc1ccccc1Br)C(=O)c1ccncc1 | -5 | 29* | -6 | 0 | 2 | 0
O=C(CC1C(=O)NCCN1Cc1cccc(F)c1)NCCCN1CCCC1=O (stereo not drawn) | -3 | 15* | -10 | -2 | -6 | 0
O=C1COc2ccc(C(=O)COC(=O)c3ccc(Cl)cc3[N+](=O)[O-])cc2N1 | 77* | nt | 0 | 1 | -1 | 0
CCc1nnc(NC(=O)CSc2nc(-c3ccccc3)cc(-c3ccc(F)cc3)c2C#N)s1 | 4 | 4 | 14 | -1 | 14 | 7.1*
O=C(C(Cc1ccccc1)NS(=O)(=O)c1cccc2cccnc12)N1CCc2ccccc21 (stereo not drawn) | -8 | 3 | -3 | 4 | -9 | 0
O=C(CS(=O)CC(=O)Nc1cccnc1)Nc1ccc(F)cc1 (stereo not drawn) | 0 | 2 | -5 | 3 | 8 | 1
O=C1C=C(c2ccccc2)C(=O)N1Nc1ccccc1 | 2 | -1 | 10 | 2 | 12 | 0
SMILES | CSN deneddyl inh | LANA-H2B inh | EBNA-1 inh | HNF4A DNA FP | ZTA counter | Bfl-1 A1 inh
CCCc1c(C(=O)OCC)[nH]c2c1C(=O)CCC2 | -2 | 36* | 17 | -1 | 7 | 0
CCn1ccnc1CN(C)Cc1cn(-c2ccc(C)cc2)nc1-c1ccc(F)cc1 | 2 | 2 | -6 | -4 | 2 | 0
CC(=O)C1=C(O)C2(C)c3c(O)c(C)c(O)c(C(C)=O)c3OC2CC1=O (stereo not drawn) | 16 | nt | nt | 51* | nt | nt
CCOc1ccc(C(=O)NC(C(=O)NCCc2ccc(S(N)(=O)=O)cc2)C(C)C)cc1 (stereo not drawn) | 4 | 14* | 8 | 2 | -20 | 1
CCn1c(SCc2nc3sc(C(=O)O)c(C)c3c(=O)[nH]2)nnc1-c1ccc(Cl)cc1 | 8 | + | 1 | -3 | 7 | 1
CCc1ccc(NC(=O)CSc2nnc(-c3ccco3)o2)cc1 | 3 | 2 | 3 | 0 | -4 | 0
Cc1sc(-n2c(C)cc(/C=C3\SC(=S)NC3=O)c2C)c(C#N)c1C | 35 | -1 | 8 | 67* | 18 | 3
CSc1cccc(N2C(=O)C3CCCN3C2=S)c1 (stereo not drawn) | -1 | 0 | 1 | 2 | 16 | 0
CCCCNC(=O)c1ccc(SCC(=O)N(CC)CC)c([N+](=O)[O-])c1 | -5 | 79* | -4 | -2 | 7 | 0
COc1ccccc1-c1cc(C(=O)NCCN2CCOCC2)no1 | 6 | 16* | -6 | -1 | -6 | 0
O=c1/c(=C\c2ccc(O)cc2)sc2nc(-c3ccccc3)c(-c3ccccc3)n12 | 13 | -5 | 6 | 52* | -3 | 0
Cc1[nH]c2ccccc2c1C(=O)CSc1nc2cc(S(=O)(=O)N3CCCCC3)ccc2o1 | 100* | 0 | -3 | 4 | 17 | 0
CC1CC(OC(=O)C(O)c2ccccc2)CC(C)(C)N1C (stereo not drawn) | 2 | 17* | 6 | 3 | 11 | 1
Cc1cccc(Cn2c(N(C)CCO)nc3c2c(=O)[nH]c(=O)n3C)c1 | -1 | 14* | 2 | 2 | -1 | -1
Cc1ccc2c(c1)C(=O)C(=O)N2Cc1ccc(Br)cc1 | -1 | -1 | nt | 0 | nt | 5.9*
O=C(Nc1ccc(S(=O)(=O)NCC2CCCO2)cc1)C1CC(=O)N(c2ccccc2)C1 (stereo not drawn) | 4 | -3 | -7 | 1 | 1 | 0
CC1(C(=O)Nc2ccc3[nH]ncc3c2)CCN1C(=O)Cc1ccc(-c2ccccc2)cc1 (stereo not drawn) | 2 | nt | nt | -2 | nt | nt
Cc1cccnc1Nc1nc(-c2ccccn2)cs1 | -4 | -7 | -1 | 1 | -6 | -10
Cc1ccc(NC(=O)CS(=O)(=O)c2cn(CC(=O)N3CCOCC3)c3ccccc23)cc1 | 2 | 18* | 6 | 2 | -27 | 1
